Laboratory results from ChEMBL document CHEMBL1149451, “Design, synthesis, and biological evaluation of 3,4-diarylmaleimides as angiogenesis inhibitors” (J Med Chem, 2006).

Tests used:
[1] = molecular target: Angiopoietin-1 receptor (Homo sapiens) (UniProt Q02763); assay: Inhibition of human TIE2 expressed in Sf9 cells at 10 uM; details: values are per cent of control
Procedure, shortened: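 Sf9-expressed recombinant GST- or His-tagged kinase, affinity-purified. Substrates: Rb-CTF for CDK1/4/6, histone H1 for CDK2, poly(Glu,Tyr)4:1 for ERBB2/TIE2. Single replicate, 1% DMSO final, 80 min at 30 °C.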

[2] = molecular target: T1, Vascular endothelial growth factor receptor 2 (Homo sapiens, UniProt P35968); assay: Inhibition of human VEGFR2
Gallus gallus [3] = organism: Gallus gallus; assay: Inhibition of vessel growth in chick embryo assay at 20 ug after 24 h; format: functional
Procedure, shortened: (§1)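 Chick embryo assay. White leghorn eggs incubated at 37.5 °C; window opened at 70 h after removing albumen. At 75 h, compound in DMSO stock was mixed into 2% agarose and given as 10 µL pellets, 15 per experiment, on the area vasculosa.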

[4] = molecular target: Angiopoietin-1 receptor (Homo sapiens) (UniProt Q02763); assay: Inhibition of human TIE2 expressed in Sf9 cells at 100 uM; values are per cent of control
[5] = molecular target: T1, Vascular endothelial growth factor receptor 2; assay: Inhibition of human VEGFR2 expressed in Sf9 cells at 10 uM; values are per cent of control
[6] = molecular target: T2, Protein kinase C iota type (Homo sapiens) (UniProt P41743); assay: Inhibition of human PKC iota expressed in Sf9 cells at 10 uM; values are per cent of control
T2 sequence (whole entry): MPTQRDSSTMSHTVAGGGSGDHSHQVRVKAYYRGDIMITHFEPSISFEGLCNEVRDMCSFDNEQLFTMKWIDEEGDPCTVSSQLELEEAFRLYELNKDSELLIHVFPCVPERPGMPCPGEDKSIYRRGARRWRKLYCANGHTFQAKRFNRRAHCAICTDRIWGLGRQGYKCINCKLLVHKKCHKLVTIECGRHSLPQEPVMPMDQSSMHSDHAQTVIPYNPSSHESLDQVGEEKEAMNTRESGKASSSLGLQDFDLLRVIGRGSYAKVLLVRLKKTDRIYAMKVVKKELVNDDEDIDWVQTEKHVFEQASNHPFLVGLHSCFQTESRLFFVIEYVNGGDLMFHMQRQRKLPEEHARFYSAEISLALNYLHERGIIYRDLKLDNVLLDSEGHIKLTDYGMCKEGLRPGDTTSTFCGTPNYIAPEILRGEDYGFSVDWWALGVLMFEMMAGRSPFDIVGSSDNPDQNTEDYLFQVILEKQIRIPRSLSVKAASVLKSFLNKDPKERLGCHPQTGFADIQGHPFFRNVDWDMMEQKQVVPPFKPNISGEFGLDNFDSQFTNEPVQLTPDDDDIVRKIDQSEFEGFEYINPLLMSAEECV

[7] = molecular target: Cyclin-dependent kinase 1/cyclin B (Homo sapiens) (UniProt P06493+P14635+Q8WWL7+O95067); assay: Inhibition of human CDK1/cycB expressed in Sf9 cells at 100 uM; values are per cent of control
[8] = molecular target: Cyclin-dependent kinase 2/cyclin E (Homo sapiens) (UniProt P24864+P24941+O96020); assay: Inhibition of human CDK2/cycE expressed in Sf9 cells at 100 uM; values are per cent of control
Gallus gallus [9] = organism: Gallus gallus; assay: Inhibition of vessel growth in chick embryo assay at 50 ug after 24 h; format: functional; procedure, shortened: as §1
Gallus gallus [10] = organism: Gallus gallus; assay: Inhibition of vessel growth in chick embryo assay at 10 ug after 24 h; format: functional; procedure, shortened: as §1
Tubulin = Tubulin (Sus scrofa, UniProt P02554+P02550); assay: Inhibition of tubulin polymerization in porcine brain
Procedure, shortened: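 Microtubule protein isolated from porcine brain, 1 mg/mL, polymerized 20 min at 37 °C in PIPES buffer with 10 mM GTP, pH 6.8. Turbidity followed at 360 nm; assembly compared with an effector-free control.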

Angiopoietin-1 receptor (Homo sapiens), sequence (Q02763 whole entry): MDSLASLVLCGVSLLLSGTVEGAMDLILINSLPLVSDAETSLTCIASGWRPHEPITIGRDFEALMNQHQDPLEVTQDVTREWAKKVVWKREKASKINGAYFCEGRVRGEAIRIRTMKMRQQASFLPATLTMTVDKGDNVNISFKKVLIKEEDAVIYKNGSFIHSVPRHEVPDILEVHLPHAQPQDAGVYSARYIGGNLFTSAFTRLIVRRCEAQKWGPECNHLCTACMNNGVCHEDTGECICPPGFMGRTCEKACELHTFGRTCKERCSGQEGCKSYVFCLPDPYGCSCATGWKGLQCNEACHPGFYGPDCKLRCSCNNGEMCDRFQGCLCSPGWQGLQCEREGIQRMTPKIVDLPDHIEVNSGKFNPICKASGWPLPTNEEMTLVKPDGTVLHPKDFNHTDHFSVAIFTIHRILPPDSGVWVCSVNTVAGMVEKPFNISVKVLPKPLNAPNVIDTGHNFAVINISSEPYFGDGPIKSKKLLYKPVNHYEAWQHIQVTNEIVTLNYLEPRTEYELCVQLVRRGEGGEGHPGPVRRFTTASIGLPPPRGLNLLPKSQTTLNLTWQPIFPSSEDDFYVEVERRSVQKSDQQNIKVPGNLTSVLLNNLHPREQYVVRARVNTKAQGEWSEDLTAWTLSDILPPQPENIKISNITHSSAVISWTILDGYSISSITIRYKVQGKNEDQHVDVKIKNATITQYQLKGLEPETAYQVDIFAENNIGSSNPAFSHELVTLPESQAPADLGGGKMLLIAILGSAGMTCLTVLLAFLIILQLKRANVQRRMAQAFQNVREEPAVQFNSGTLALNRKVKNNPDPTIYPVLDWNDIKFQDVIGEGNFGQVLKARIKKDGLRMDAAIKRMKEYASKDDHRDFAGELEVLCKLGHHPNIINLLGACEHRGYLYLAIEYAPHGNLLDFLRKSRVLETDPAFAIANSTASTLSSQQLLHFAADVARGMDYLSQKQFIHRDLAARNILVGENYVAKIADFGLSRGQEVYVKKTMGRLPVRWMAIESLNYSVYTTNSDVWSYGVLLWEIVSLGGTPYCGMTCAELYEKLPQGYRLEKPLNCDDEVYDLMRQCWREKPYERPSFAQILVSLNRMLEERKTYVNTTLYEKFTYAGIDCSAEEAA
T1 sequence (P35968 whole entry): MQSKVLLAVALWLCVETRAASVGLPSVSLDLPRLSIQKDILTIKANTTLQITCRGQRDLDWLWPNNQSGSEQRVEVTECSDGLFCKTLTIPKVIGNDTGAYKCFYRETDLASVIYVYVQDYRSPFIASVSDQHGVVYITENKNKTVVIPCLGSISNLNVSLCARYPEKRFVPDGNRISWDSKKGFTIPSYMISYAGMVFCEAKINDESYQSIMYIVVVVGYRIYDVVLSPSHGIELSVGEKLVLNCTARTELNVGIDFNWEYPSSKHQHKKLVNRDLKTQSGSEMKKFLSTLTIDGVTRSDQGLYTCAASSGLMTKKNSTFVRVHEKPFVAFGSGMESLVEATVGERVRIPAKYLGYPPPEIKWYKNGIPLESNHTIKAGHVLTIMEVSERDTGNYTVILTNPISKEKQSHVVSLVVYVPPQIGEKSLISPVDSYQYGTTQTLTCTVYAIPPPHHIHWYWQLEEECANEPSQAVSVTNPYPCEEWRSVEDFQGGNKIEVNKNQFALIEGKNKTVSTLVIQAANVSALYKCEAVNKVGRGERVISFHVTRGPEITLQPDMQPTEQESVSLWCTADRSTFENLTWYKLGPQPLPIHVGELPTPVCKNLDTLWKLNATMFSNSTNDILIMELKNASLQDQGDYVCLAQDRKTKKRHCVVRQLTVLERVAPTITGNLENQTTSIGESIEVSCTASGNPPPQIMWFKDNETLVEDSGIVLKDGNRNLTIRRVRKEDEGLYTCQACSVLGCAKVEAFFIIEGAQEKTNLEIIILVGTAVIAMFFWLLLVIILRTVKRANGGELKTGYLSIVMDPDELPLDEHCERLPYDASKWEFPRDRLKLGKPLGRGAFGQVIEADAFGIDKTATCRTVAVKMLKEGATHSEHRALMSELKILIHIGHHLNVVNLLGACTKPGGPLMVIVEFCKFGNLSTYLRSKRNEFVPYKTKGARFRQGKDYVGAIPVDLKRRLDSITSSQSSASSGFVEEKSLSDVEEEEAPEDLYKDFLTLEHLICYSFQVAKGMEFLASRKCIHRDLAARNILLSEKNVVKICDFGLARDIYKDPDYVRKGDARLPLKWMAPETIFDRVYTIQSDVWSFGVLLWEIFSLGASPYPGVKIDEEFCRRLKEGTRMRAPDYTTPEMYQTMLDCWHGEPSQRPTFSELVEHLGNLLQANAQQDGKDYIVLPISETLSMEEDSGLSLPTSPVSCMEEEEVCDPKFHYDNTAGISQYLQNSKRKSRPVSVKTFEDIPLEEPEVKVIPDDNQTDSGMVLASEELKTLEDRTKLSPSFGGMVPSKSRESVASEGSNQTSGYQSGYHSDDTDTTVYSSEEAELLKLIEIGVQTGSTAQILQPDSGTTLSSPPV

SMILES | residual activity [1] [%] | IC50 [2] [µM] | residual activity [4] [%] | residual activity [5] [%] | residual activity [6] [%] | residual activity [7] [%] | residual activity [8] [%] | IC50 (Tubulin) [µM] | Inhibition (Gallus gallus [3]) [%] | Inhibition (Gallus gallus [9]) [%] | Inhibition (Gallus gallus [10]) [%]
COc1ccc(C2=C(c3ccccc3)C(=O)NC2=O)cc1OC | 100 |  | 98 | 86 | 94 | 86 | 82 |  |  | 2.8 | 
O=C1NC(=O)C(c2ccccc2)=C1c1ccccc1 | 99 |  | 10 | 81 | 97 | 106 | 93 |  |  | 11.3 | 
COc1ccc(C2=C(c3ccccc3)C(=O)NC2=O)cc1 | 101 |  | 12 | 94 | 102 | 96 | 95 |  |  | 16.4 | 
COc1ccc(C2=C(c3ccc(OC)cc3)C(=O)NC2=O)cc1 | 109 |  | 12 | 100 | 95 | 101 | 103 |  |  |  | 47.4

The next lines start with results.

residual activity [1] [%] | IC50 [2] [µM] | residual activity [4] [%] | residual activity [5] [%] | residual activity [6] [%] | residual activity [7] [%] | residual activity [8] [%] | IC50 (Tubulin) [µM] | SMILES | Inhibition (Gallus gallus [3]) [%] | Inhibition (Gallus gallus [9]) [%] | Inhibition (Gallus gallus [10]) [%]
116 | 2.5 | 77 | 17 | 92 | 101 | 71 |  | COc1cc(C2=C(c3cc[nH]c3)C(=O)NC2=O)cc(OC)c1OC | 47.2 |  | 
103 |  | 10 | 55 | 99 | 105 | 88 |  | COc1cc(C2=C(c3ccccc3)C(=O)NC2=O)cc(OC)c1OC |  | 32.2 | 
108 |  | 92 | 45 | 97 | 88 | 89 |  | COc1ccc(C2=C(c3cc(OC)c(OC)c(OC)c3)C(=O)NC2=O)cc1 |  |  | 27.3
101 |  | 85 | 19 | 103 | 89 | 84 | 7.6 | COc1ccc(C2=C(c3cc(OC)c(OC)c(OC)c3)C(=O)NC2=O)cc1O |  |  | 76.9
